Assay results as given in ChEMBL document CHEMBL1121611, “Synthesis and antileukemic activity of 1-methyl-2,5-diphenyl-3,4-bis(hydroxymethyl)-, 1,2,3-triphenyl-4,5-bis(hydroxymethyl)-, and 1-methyl-2,3-diphenyl-4,5-bis(hydroxymethyl)pyrrole bis(N-methylcarbamate)” (1980).

Key:
Assay type in all cases: functional, Mus musculus
P388 [1] = assay: Toxicity against P388 Lymphocytic Leukemia and measured for number of mice survived after five days of 50 mg/kg drug administration out of 6 mice tested
Method in brief: (§1)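 Male CD1F1 mice given ip ascitic fluid with ca. 6 × 10^6 P388 cells, then ip dosing in a distilled water-Tween 80 suspension, nine daily doses beginning 24 h post-inoculation. Surviving mice counted on day 5, i.e., 4 days after the first compound injection.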

P388 [2] = assay: Animal weight loss was tested for P388 Lymphocytic Leukemia and measured for change in weight, in treated and control mice at dose of 100 mg/kg; design: unit not given here
Method in brief: (§2)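 P388 leukemia was induced by ip inoculation of ascitic fluid containing ca. 6 × 10^6 cells into male CD1F1 mice. Drug was given ip as a distilled water–Tween 80 suspension, nine daily doses starting 24 h after tumor inoculation. Body weight change was recorded on day 5, i.e. 4 days after the first injection, in treated and untreated control groups.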

P388 [3] = assay: Animal weight loss was tested for P388 Lymphocytic Leukemia and measured for change in weight, in treated and control mice at dose of 25 mg/kg; design: unit not given here; method in brief: as §2
P388 [4] = assay: Compound was tested against P388 Lymphocytic Leukemia for %survival of mice measured as treated versus control at dose of 6.25 mg/kg
Method in brief: (§3)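 Male CD1F1 mice inoculated ip with ascitic fluid holding ca. 6 × 10^6 P388 cells. Drug given ip as a distilled water-Tween 80 suspension, nine daily doses starting 24 h after tumor inoculation. Median survival time of treated mice compared with untreated controls and expressed as % T/C; % T/C ≥ 120 counted as significant.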

P388 [5] = assay: Compound was tested against P388 Lymphocytic Leukemia for %survival of mice measured as treated versus control at dose of 12.5 mg/kg; method in brief: as §3
P388 [6] = assay: Animal weight loss was tested for P388 Lymphocytic Leukemia and measured for change in weight, in treated and control mice at dose of 12.5 mg/kg; design: unit not given here; method in brief: as §2
P388 [7] = assay: Compound was tested against P388 Lymphocytic Leukemia for %survival of mice measured as treated versus control at dose of 25 mg/kg; method in brief: as §3
P388 [8] = assay: Compound was tested against P388 Lymphocytic Leukemia for %survival of mice measured as treated versus control at dose of 50 mg/kg; method in brief: as §3
P388 [9] = assay: Animal weight loss was tested for P388 Lymphocytic Leukemia and measured for change in weight, in treated and control mice at dose of 6.25 mg/kg; method in brief: as §2
P388 [10] = assay: Toxicity against P388 Lymphocytic Leukemia and measured for number of mice survived after five days of 100 mg/kg drug administration out of 6 mice tested; method in brief: as §1
P388 [11] = assay: Compound was tested against P388 Lymphocytic Leukemia for %survival of mice measured as treated versus control at dose of 100 mg/kg; method in brief: as §3
P388 [12] = assay: Toxicity against P388 Lymphocytic Leukemia and measured for number of mice survived after five days of 25 mg/kg drug administration out of 6 mice tested; method in brief: as §1
P388 [13] = assay: Animal weight loss was tested for P388 Lymphocytic Leukemia and measured for change in weight, in treated and control mice at dose of 50 mg/kg; design: unit not given here; method in brief: as §2
P388 [14] = assay: Toxicity against P388 Lymphocytic Leukemia and measured for number of mice survived after five days of 12.5 mg/kg drug administration out of 6 mice tested; method in brief: as §1
P388 [15] = assay: Toxicity against P388 Lymphocytic Leukemia and measured for number of mice survived after five days of 6.25 mg/kg drug administration out of 6 mice tested; method in brief: as §1
P388 [16] = assay: Toxicity against P388 Lymphocytic Leukemia and measured for number of mice survived after five days of 200 mg/kg drug administration out of 6 mice tested; method in brief: as §1
P388 [17] = assay: tested for toxity against P388 Lymphocytic Leukemia and measured for number of mice survived after five days of 12.5 mg/kg drug administration out of 6 mice tested; method in brief: as §1
P388 [18] = assay: Compound was tested against P388 Lymphocytic Leukemia for %survival of mice measured as treated versus control at dose of 200 mg/kg; method in brief: as §3
P388 [19] = assay: Animal weight loss was tested for P388 Lymphocytic Leukemia and measured for change in weight, in treated and control mice at dose of 200 mg/kg; method in brief: as §2
P388 [20] = assay: Toxicity was tested for P388 Lymphocytic Leukemia and measured for number of mice survived after five days of 25 mg/kg drug administration out of 6 mice tested; method in brief: as §1
P388 [21] = assay: Toxicity was tested for P388 Lymphocytic Leukemia and measured for number of mice survived after five days of 10 mg/kg drug administration out of 6 mice tested
P388 [22] = assay: Compound was tested against P388 Lymphocytic Leukemia for %survival of mice measured as treated versus control at dose of 5 mg/kg
P388 [23] = assay: Animal weight loss was tested for P388 Lymphocytic Leukemia and measured for change in weight, in treated and controlled mice at dose of 20 mg/kg
P388 [24] = assay: Toxicity against P388 Lymphocytic Leukemia and measured for change in weight, in treated and controlled mice at dose of 40 mg/kg
P388 [25] = assay: Compound was tested against P388 Lymphocytic Leukemia for %survival of mice measured as treated versus control at dose of 20 mg/kg
P388 [26] = assay: Toxicity against P388 Lymphocytic Leukemia and measured for number of mice survived after five days of 5 mg/kg drug administration out of 6 mice tested
P388 [27] = assay: Compound was tested against P388 Lymphocytic Leukemia for %survival of mice measured as treated versus control at dose of 2.5 mg/kg
P388 [28] = assay: Toxicity was tested for P388 Lymphocytic Leukemia and measured for number of mice survived after five days of 20 mg/kg drug administration out of 6 mice tested
P388 [29] = assay: Animal weight loss was tested for P388 Lymphocytic Leukemia and measured for change in weight, in treated and control mice at dose of 5 mg/kg
P388 [30] = assay: Animal weight loss was tested for P388 Lymphocytic Leukemia and measured for change in weight, in treated and control mice at dose of 10 mg/kg
P388 [31] = assay: Toxicity against P388 Lymphocytic Leukemia and measured for number of mice survived after five days of 2.5 mg/kg drug administration out of 6 mice tested
P388 [32] = assay: Compound was tested against P388 Lymphocytic Leukemia for %survival of mice measured as treated versus control at dose of 40 mg/kg
P388 [33] = assay: Compound was tested against P388 Lymphocytic Leukemia for %survival of mice measured as treated versus control at dose of 10 mg/kg
P388 [34] = assay: Toxicity was tested for P388 Lymphocytic Leukemia and measured for number of mice survived after five days of 40 mg/kg drug administration out of 6 mice tested
P388 [35] = assay: Animal weight loss was tested for P388 Lymphocytic Leukemia and measured for change in weight, in treated and control mice at dose of 2.5 mg/kg
P388 [36] = assay: Toxicity against P388 Lymphocytic Leukemia and measured for number of female mice survived after five days of 6.25 mg/kg drug administration out of 6 mice tested
P388 [37] = assay: Toxicity against P388 Lymphocytic Leukemia and measured for number of female mice survived after five days of 12.5 mg/kg drug administration out of 6 mice tested
P388 [38] = assay: Toxicity against P388 Lymphocytic Leukemia and measured for number of female mice survived after five days of 25 mg/kg drug administration out of 6 mice tested
P388 [39] = assay: Animal weight loss was tested for P388 Lymphocytic Leukemia and measured for change in weight, in treated and control mice at dose of 3.13 mg/kg; method in brief: as §2
P388 [40] = assay: Compound was tested against P388 Lymphocytic Leukemia for %survival of mice measured as treated versus control at dose of 3.13 mg/kg; method in brief: as §3
P388 [41] = assay: Toxicity against P388 Lymphocytic Leukemia and measured for number of mice survived after five days of 1.56 mg/kg drug administration out of 6 mice tested; method in brief: as §1
P388 [42] = assay: Compound was tested against P388 Lymphocytic Leukemia for %survival of mice measured as treated versus control at dose of 1.56 mg/kg; method in brief: as §3
P388 [43] = assay: Animal weight loss was tested for P388 Lymphocytic Leukemia and measured for change in weight, in treated and control mice at dose of 1.56 mg/kg; method in brief: as §2
P388 [44] = assay: Toxicity against P388 Lymphocytic Leukemia and measured for number of mice survived after five days of 3.13 mg/kg drug administration out of 6 mice tested; method in brief: as §1

With `CNC(=O)OCc1c(COC(=O)NC)c(-c2ccccc2)n(C)c1C` the “No. of mice survived” value (P388 [1]) was 6, the Weight loss (P388 [2]) was -6 and the Weight loss (P388 [3]) was -3.9. For the same compound, the T/C (P388 [4]) was 135%, the T/C (P388 [5]) was 130% and the Weight loss (P388 [6]) was -3.3. For the same compound, the T/C (P388 [7]) was 145%, the T/C (P388 [8]) was 90% and the Weight loss (P388 [9]) was -2.5. For the same compound, the “No. of mice survived” value (P388 [10]) was 5, the T/C (P388 [11]) was less than 70% and the “No. of mice survived” value (P388 [12]) was 6. The Weight loss (P388 [13]) was -4.6, the “No. of mice survived” value (P388 [14]) was 6 and the “No. of mice survived” value (P388 [15]) was 6.

`CNC(=O)OCc1c(-c2ccccc2)c(-c2ccccc2)n(-c2ccc(OC)cc2)c1COC(=O)NC` was tested, and the “No. of mice survived” value (P388 [1]) was 6, the Weight loss (P388 [2]) was -1 and the Weight loss (P388 [3]) was 0.5. For the same compound, the “No. of mice survived” value (P388 [16]) was 6, the T/C (P388 [5]) was 106% and the Weight loss (P388 [6]) was 0.3. The T/C (P388 [7]) was 119%, the “No. of mice survived” value (P388 [17]) was 6 and the T/C (P388 [8]) was 119%. The T/C (P388 [18]) was 135%, the Weight loss (P388 [19]) was -1.3 and the “No. of mice survived” value (P388 [10]) was 6. The T/C (P388 [11]) was 124%, the Weight loss (P388 [13]) was -0.8 and the “No. of mice survived” value (P388 [20]) was 6.

For `CNC(=O)OCc1c(COC(=O)NC)c(-c2ccccc2)n(C)c1-c1ccccc1`, the “No. of mice survived” value (P388 [21]) was 6, the T/C (P388 [22]) was 135% and the Weight loss (P388 [23]) was -2.8. The Weight loss (P388 [24]) was -4.4, the T/C (P388 [25]) was 205% and the “No. of mice survived” value (P388 [26]) was 6. The T/C (P388 [27]) was 135%, the “No. of mice survived” value (P388 [28]) was 6 and the Weight loss (P388 [29]) was -1. The Weight loss (P388 [30]) was -2.1, the “No. of mice survived” value (P388 [31]) was 6 and the T/C (P388 [32]) was 124%. The T/C (P388 [33]) was 164%, the “No. of mice survived” value (P388 [34]) was 6 and the Weight loss (P388 [35]) was -1.1.

`CNC(=O)OCc1c(-c2ccccc2)c(-c2ccccc2)n(-c2ccccc2)c1COC(=O)NC` was tested, and the “No. of mice survived” value (P388 [1]) was 6, the Weight loss (P388 [2]) was -0.6 and the Weight loss (P388 [3]) was 0.1. For the same compound, the “No. of mice survived” value (P388 [16]) was 6, the T/C (P388 [5]) was 110% and the Weight loss (P388 [6]) was -0.2. It also gave a T/C (P388 [7]) of 117%, a T/C (P388 [8]) of 126% and a T/C (P388 [18]) of 171%. For the same compound, the Weight loss (P388 [19]) was -2.4, the “No. of mice survived” value (P388 [10]) was 6 and the T/C (P388 [11]) was 144%. For the same compound, the “No. of mice survived” value (P388 [12]) was 6, the Weight loss (P388 [13]) was -1.1 and the “No. of mice survived” value (P388 [14]) was 6.

For `CNC(=O)OCc1c(COC(=O)NC)c(C)n(-c2ccccc2)c1C`, the “No. of mice survived” value (P388 [36]) was 5, the T/C (P388 [4]) was 134% and the T/C (P388 [5]) was 145%. For the same compound, the “No. of mice survived” value (P388 [37]) was 5, the “No. of mice survived” value (P388 [38]) was 6 and the T/C (P388 [7]) was 148%.

For `CNC(=O)OCc1c(-c2ccccc2)c(-c2ccccc2)n(C)c1COC(=O)NC`, the “No. of mice survived” value (P388 [1]) was 6, the Weight loss (P388 [39]) was -0.8 and the T/C (P388 [40]) was 128%. The Weight loss (P388 [2]) was -6.1, the Weight loss (P388 [3]) was -3.2 and the T/C (P388 [4]) was 138%. The “No. of mice survived” value (P388 [41]) was 6, the T/C (P388 [42]) was 102% and the T/C (P388 [5]) was 164%. For the same compound, the Weight loss (P388 [6]) was -1.4, the Weight loss (P388 [43]) was -2.3 and the T/C (P388 [7]) was 160%. For the same compound, the T/C (P388 [8]) was 160%, the Weight loss (P388 [9]) was -1.1 and the “No. of mice survived” value (P388 [10]) was 5. The “No. of mice survived” value (P388 [12]) was 6, the Weight loss (P388 [13]) was -2.5 and the “No. of mice survived” value (P388 [44]) was 6. For the same compound, the “No. of mice survived” value (P388 [14]) was 6 and the “No. of mice survived” value (P388 [15]) was 6.
